# Screening results as filed in PubChem BioAssay.
# L major viab: Leishmania major promastigote growth inhibition, primary screen. Leishmania major promastigotes, resazurin fluorescence viability. inhibition, % at 10 µM. 9% of 200,000 active. AID 1063, 2008; in the data active means inhibition above about 50%;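 further: promastigotes grown with compound for 44 hours at 28 °C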
# PMI act satM6P: human PMI activators, high substrate, primary screen, biochemical, fluorescence intensity, near-saturating mannose 6-phosphate; AID 1216, 2008; Mannose-6-phosphate isomerase (Homo sapiens), P34949; activation factor at 20 µM; 0.34% of 190,000 active; coupled PMI enzyme assay, resazurin fluorescence, 20 min; hits give high values; 1 = untreated enzyme, 0 = substrate-free blank;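 active means activation factor of 2 or more at 20 µM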
# Target sequence (P34949 whole entry, looked up): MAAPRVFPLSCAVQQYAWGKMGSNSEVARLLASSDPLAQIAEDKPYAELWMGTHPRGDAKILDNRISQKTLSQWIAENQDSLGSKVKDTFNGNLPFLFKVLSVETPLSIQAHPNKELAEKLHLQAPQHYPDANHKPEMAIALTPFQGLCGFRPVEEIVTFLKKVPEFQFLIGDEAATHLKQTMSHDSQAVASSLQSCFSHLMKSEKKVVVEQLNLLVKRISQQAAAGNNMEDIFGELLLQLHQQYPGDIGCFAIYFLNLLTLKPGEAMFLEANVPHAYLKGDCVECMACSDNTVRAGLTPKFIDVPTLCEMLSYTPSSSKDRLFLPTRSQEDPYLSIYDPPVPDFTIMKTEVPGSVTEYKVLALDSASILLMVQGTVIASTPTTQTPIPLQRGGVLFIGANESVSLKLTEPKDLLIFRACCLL
#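 test system = human PMI in coupled enzyme assay | medium = HEPES-buffered pH 7.4 with magnesium and detergent | also added = 1.0 mM mannose-6-phosphate substrate with 0.22 mM NADP+ | compound = 20 µM single dose | times = 20 min incubation at room temperature | measured by = resorufin fluorescence (Ex 544/Em 590 nm) from resazurin via diaphorase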
# WT yeast gro inh: growth inhibition of WT strain, primary screen, mitochondrial fusion inhibitor project, WT and mutant strains, chemical genetic | mitochondrial fusion phenotypic screen | inhibition, % at 10 µM | 2.1% of 190,000 active | AID 1362, 2008; in the data active means inhibition above about 58%; tested in S. cerevisiae
# Diaph act CS: compounds boosting diaphorase resazurin reduction – biochemical, uHTS, resorufin fluorescence, counter-screen for diaphorase-coupled primary assays, primary screen; Diaphorase/resazurin coupled assay, 16 min; hits give high values; 1 = vehicle wells, 0 = NADH-free wells; activation factor at 20 µM; 0.005% of 190,000 active; AID 1229, 2008;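 active means diaphorase activity raised at least twofold by the compound at 20 µM; inactive means activation factor below 2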
#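 Material: bacterial diaphorase enzyme (C. kluyveri); amount: enzyme 0.07 U/mL final; reagent: NADH substrate 0.114 mM plus resazurin dye 0.1 mM, final; doses: single compound dose of 20 µM, 1% DMSO final; timing: 16 min enzyme reaction, ambient temperature; measured by: fluorescence of resorufin, 544 nm excitation, 590 nm emission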
# PMI act: activators of human PMI, primary screen, biochemical, fluorescence intensity, near-Km mannose 6-phosphate; Mannose-6-phosphate isomerase (Homo sapiens), P34949; purified human PMI, coupled resazurin fluorescence, 20 min; hits give high values; 1 = vehicle control, 0 substrate-free wells; activation factor at 20 µM; 0.005% of 190,000 active; AID 1214, 2008;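 active means activation factor of 2 or more at 20 µM, relative to plate controls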
# Numbers without * were called inactive; x = not tested or not shown. Compounds with a hit are over-represented: about 10% of the library has one in this group of screens.
SMILES,L major viab,PMI act satM6P,WT yeast gro inh,Diaph act CS,PMI act
COc1ccccc1NC(=O)CN1CCN(c2ccccc2OC)CC1,4,0.9,10,0.7,0.9
COc1ccc(C(=O)/C(=C/O)N=Nc2ccc(F)cc2)cc1,61*,0.8,-5,0.8,0.8
C/C(=N/Nc1cc(-c2ccccc2)nc(-c2ccccc2)n1)c1ccc(O)cc1,89*,0.8,98*,0.8,0.8
CC(=O)Nc1nc(C)c(-c2csc(Nc3cccc([N+](=O)[O-])c3)n2)s1,97*,1,-16,1,1
O=C(Cn1c2c(sc1=O)C1c3ccccc3OCC1CS2)Nc1ccc(Cl)c(Cl)c1 (stereo not drawn),96*,1.2,22,1.1,1.1
CN(Cc1cnccn1)Cc1nc(Cc2cccc(F)c2)no1,-5,1.1,-9,0.9,1
O=C(Nc1ccc(Cl)c(Cl)c1)c1cccc(S(=O)(=O)NCc2cccnc2)c1,7,0.9,76*,0.9,0.9
Cc1c(N=C2NC(=O)/C(=C/c3cccc([N+](=O)[O-])c3)S2)c(=O)n(-c2ccccc2)n1C,89*,0.9,-6,0.7,0.9
Cc1cc(C)n(Cc2ccc(NC(=O)c3c([N+](=O)[O-])c(C)nn3C)cc2)n1,-4,1,18,1,1
COc1ccc(NC(=S)N(CCCN2CCCC(C)C2)Cc2cccs2)cc1 (stereo not drawn),95*,1,-8,0.9,1
O=C(NCCCn1ccnc1)c1ccc(S(=O)(=O)N2CCOCC2)cc1,17,0.9,-4,0.9,0.9
c1csc(CNc2nc(-c3cccs3)nc3ccccc23)c1,83*,0.8,79*,0.7,0.8
Nc1nc(-c2ccccn2)nc(N)c1Cc1c(F)cccc1Cl,101*,1,6,1,1
O=C(Nc1cccc(S(=O)(=O)N2CCCCC2)c1)c1c2c(nc3ccccc13)CCN(Cc1ccccc1)C2,90*,0.9,8,0.7,0.8
CCN1CCN(CCOc2cccc(Oc3ccccc3)c2)CC1,95*,1,-7,0.9,1
O=[N+]([O-])c1ccc(Sc2nnnn2-c2ccccc2)c(Cl)c1,90*,0.9,-3,0.9,0.9
Cc1ccc2[nH]c(=O)c(CN(Cc3ccc4c(c3)OCO4)Cc3nnnn3C3CCCC3)cc2c1,64*,0.8,43,0.8,0.9
COC(=O)N/N=C/c1cccs1,-5,1,-18,1,1
CCOc1cc(C2Nc3ccccc3C(=O)N2c2ccccc2OC)ccc1O (stereo not drawn),8,0.9,74*,0.9,0.9
O=C(CCNS(=O)(=O)c1ccc(Cl)cc1)NCc1cccs1,-5,1,10,0.9,1
COc1ccc(N=Nc2nc(-c3ccccc3)c(-c3ccccc3)[nH]2)cc1,87*,0.9,48,0.8,0.9
CCOC(=O)CSC1=C(C#N)C(c2ccc(C)cc2)C(C(=O)OC)C(=O)N1 (stereo not drawn),6,1,16,0.8,1
COc1cc(S(=O)(=O)Nc2ccc(C)cc2)ccc1N=Cc1c(C)[nH]n(-c2ccccc2)c1=O,1,0.9,0,0.8,0.8
O=C(CCN1CCN(c2ccccc2)CC1)N/N=C/c1ccc(O)c(O)c1O,-7,0.4,7,0.4,0.4
COc1ccccc1N1CCN(C(CNS(C)(=O)=O)c2cccnc2)CC1 (stereo not drawn),17,1,-9,1.1,1.1
SMILES,L major viab,PMI act satM6P,WT yeast gro inh,Diaph act CS,PMI act
CC1=CC(=C(C#N)c2nc3ccccc3s2)C=C(C)N1c1ccc(F)cc1,34,0.8,4,0.9,0.8
NC1=NC(c2ccc(Br)cc2)n2c(nc3ccccc32)N1 (stereo not drawn),11,0.8,-6,0.8,0.8
COC(=O)c1oc(-c2ccc(Cl)cc2)nc1C,-13,1.1,-7,1,1.1
Cc1ccc(S(=O)(=O)N2CCN(CCC#N)CC2)cc1,-1,1,-5,0.9,1
Cn1cnnc1SCC(=O)Nc1cccc(S(=O)(=O)N2CCCCCC2)c1,-3,0.9,13,0.9,1.1
COC(=O)CSc1nnc(CNC(=O)Cc2ccccc2)n1C,-6,1,5,1,1
Cc1sc2nc(CSc3ccccc3)nc(N3CCN(C)CC3)c2c1C,98*,0.8,17,0.8,0.9
COc1ccc(CCNC(=S)Nc2cccc3ccccc23)cc1,85*,0.9,68*,0.8,0.9
C[n+]1c2n(c3ccccc31)N=C(c1ccccc1)CS2,98*,1.1,18,1,1.1
CN(C)c1ccc(/C=C/C(=O)c2ccc3c(c2)OCCO3)cc1[N+](=O)[O-],92*,0.9,6,0.9,0.9
Cc1ccc(S(=O)(=O)N2CN(Cc3ccco3)c3nc4ccccc4nc32)cc1C,10,1.4,45,0.8,1.3
CC(C)NC(=O)C1CCN(C2CCN(Cc3nc4ccccc4s3)CC2)CC1,86*,1,-2,0.9,1
CN(c1ccccc1)C1CCCCC1NS(=O)(=O)c1ccc(Cl)cc1 (stereo not drawn),35,1,65*,0.9,0.9
CC(=O)c1ccc(N2CCN(c3ccc(S(=O)(=O)NCCCN(C)C)cc3[N+](=O)[O-])CC2)cc1,100*,1,2,1.1,1.1
COc1ccc(F)cc1S(=O)(=O)Nc1ccc(C)cc1,23,1,4,1,0.9
CCCc1nnc(NC(=O)C(CC)OC(=O)c2cc(C)nc3ccccc23)s1 (stereo not drawn),-6,0.8,23,0.8,0.9
O=C(NCCc1nc(-c2ccccc2)cs1)c1ccc(Br)cc1,-4,0.9,7,0.8,0.8
Cc1cc(NC(=O)Cn2c(=O)n(CCCCC(=O)NC3CCN(Cc4ccccc4)CC3)c(=O)c3ccccc32)n[nH]1,-2,0.9,-8,1.1,1
N=c1ncn(CC(O)CO)c2nc(N3CCOCC3)[nH]c12 (stereo not drawn),-2,1,9,1,1
CCN(CC)C(=O)CCSc1nnc(-c2ccco2)o1,-5,1,-18,1,1
C=CCn1c(SCC(=O)c2c(C)[nH]c3ccccc23)nnc1-c1ccncc1,-11,1.1,5,1,1.1
COc1ccc(NS(=O)(=O)c2cc(NC(=O)c3cnccn3)ccc2OC)cc1Br,95*,0.8,-10,0.8,0.9
